# MrgX1 ag: activates human MrgX1 receptor signaling. Q96LB2. MrgX1-HEK293 cells, Fluo-4 calcium fluorescence, agonist mode; active compounds read high. B-score at 10 µM. hit rate 0.44% among 310,000. AID 588627;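 active means calcium response B-score plate-corrected fluorescence ratio at least 3 library SD, with starting fluorescence B-score inside 5 SD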
# Target sequence (Q96LB2 whole entry, looked up): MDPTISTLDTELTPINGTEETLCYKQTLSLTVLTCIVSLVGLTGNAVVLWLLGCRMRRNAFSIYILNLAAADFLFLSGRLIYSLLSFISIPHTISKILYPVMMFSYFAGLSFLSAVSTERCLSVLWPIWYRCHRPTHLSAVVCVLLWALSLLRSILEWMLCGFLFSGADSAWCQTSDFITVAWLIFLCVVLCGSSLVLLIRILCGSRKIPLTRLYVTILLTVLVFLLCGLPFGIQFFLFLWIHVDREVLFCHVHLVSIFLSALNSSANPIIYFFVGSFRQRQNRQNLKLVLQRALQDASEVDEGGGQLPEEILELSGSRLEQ
#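 System: HEK293 cells stably expressing human MrgX1 receptor; Dosing: test compound in the initial addition of three; Schedule: overnight plating, then 30 min 37 °C plus 30 min room-temperature dye loading; Detection: kinetic calcium dye fluorescence, Fluo-4 NW; Controls: per-plate positive and negative controls for Z′ factor.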
# Cl transport mod: modulators of human KCC2 chloride dependent transport; AID 1456; B-score of Tl+ flux slope (higher = more flux/activation; lower = inhibition) at 10 µM; Q9H2X9; KCC2 cells, thallium flux FluoZin-2 fluorescence; hit rate 2.2% among 190,000;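 active means thallium flux slope and its plate-corrected score both differing from the plate sample mean at a set confidence after two filtering rounds, in either direction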;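 further: slope of fluorescence scaled to starting intensity during 10 to 20 s after thallium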
# RGS4 inh: human RGS4 inhibition; HEK293 M3R/RGS4 inducible, Fluo-4 calcium flux; active compounds read high; triggered by carbachol at its EC20; B-score at 10 µM; hit rate 0.45% among 310,000;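 active means B-score, a plate-corrected calcium signal, over three deviations above library mean, with baseline fluorescence within five deviations of library mean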;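 further: RGS4 expression induced by doxycycline in cells with stable M3 receptor; B-score is computed from the integrated fluorescence ratio over baseline after carbachol; higher B-score means a larger calcium signal and so more RGS4 inhibition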
# Target sequence (P49798 whole entry, looked up): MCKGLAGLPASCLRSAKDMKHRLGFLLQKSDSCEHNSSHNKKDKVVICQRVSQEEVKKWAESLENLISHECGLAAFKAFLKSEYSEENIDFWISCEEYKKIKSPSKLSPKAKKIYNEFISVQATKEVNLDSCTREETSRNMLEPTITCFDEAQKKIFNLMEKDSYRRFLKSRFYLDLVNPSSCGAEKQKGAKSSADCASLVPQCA
# MrgX1 PAM: allosterically activates human MrgX1 receptor signaling. Q96LB2. MrgX1-HEK293, Fluo-4 calcium flux, FDSS; active compounds read high. B-score at 10 µM. hit rate 0.63% among 310,000. AID 588675;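 active means plate-corrected calcium response at least 3 library SD above typical, normal starting fluorescence, not activating the receptor alone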;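 further: compound read alongside a low EC10 to EC30 dose of BAM8-22 agonist; peak minus trough fluorescence over baseline measured at the second addition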
# RGS4 pot: RGS4 potentiation or activation | HEK293 M3R/inducible RGS4, carbachol calcium flux Fluo4; active compounds read low | hit rate 0.92% among 310,000 | B-score at 10 µM | AID 463111;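 active means B-score of the integrated calcium signal more than 4 SD below the library mean, with starting fluorescence not abnormally high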;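 further: negative B-score means reduced calcium response which marks RGS4 activation or potentiation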
#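 test system = HEK293 cells with stable M3R and inducible RGS4 | schedule = recording 10 s baseline at 1 Hz, 100 s post-agonist | technique = Fluo4-AM (2 µM) calcium-flux fluorescence, kinetic read | measure = Agonist-evoked peak-minus-minimum fluorescence over baseline, integrated ratio, B score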
# MrgX1 antagonist: human MrgX1 receptor antagonism, primary screen; AID 588676; hit rate 1.3% among 310,000; B-score at 10 µM; MRGX1-HEK293 calcium flux, Fluo-4, BAM8-22 antagonism; active compounds read low;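 active means calcium-response B-score plate-corrected more than 3 library SD below zero, starting fluorescence within 5 deviations, no agonist response on first addition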;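 further: peak minus trough fluorescence over baseline after final BAM8-22 challenge near maximal dose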
# Numbers without * were called inactive; i = inactive; / = no result shown. Only some compounds are listed: those with a hit (about 4.7% of all), similar ones and a draw of the others.
SMILES,MrgX1 ag,Cl transport mod,RGS4 inh,MrgX1 PAM,RGS4 pot,MrgX1 antagonist
COc1cccc(OC)c1OCCCCN1CCC(Cc2ccccc2)CC1,i,-1.8,i,i,i,i
Cc1ccc(Cl)cc1N1CCN(C(=O)c2ccc(CS(=O)Cc3ccc(Cl)cc3)o2)CC1 (centres undefined),i,/,i,i,i,i
CCOc1ccc(C(CC(=O)O)NC(=O)C(CC)c2ccccc2)cc1 (centres undefined),i,/,i,i,i,i
CC(=O)Nc1nc2ccc(S(=O)(=O)N3CCCC3)cc2s1,i,/,i,i,i,i
O=C(CSC1=NNC(c2ccccn2)S1)Nc1ccc(C(F)(F)F)cc1 (centres undefined),i,-0.036,i,i,i,i
O=C(Oc1ccc(-c2cnc3ccccc3n2)cc1)c1cc([N+](=O)[O-])ccc1Cl,i,/,i,i,i,-4.9*
CC(NC(=O)c1cc(Br)ccc1Cl)c1ccccc1 (centres undefined),i,-0.65,i,i,i,i
O=C(NCc1nnc(SCC(=O)N2CCOCC2)o1)c1c(F)cccc1F,i,/,i,i,i,i
O=C(CNC(=O)c1cccs1)OCC(=O)c1ccccc1,i,/,i,i,i,i
Cc1ccc(N(C)C2=NC(=O)CS2)cc1Cl,i,/,i,i,i,i
C/C(=N\NC(=O)c1ccc(Cn2cc(Br)cn2)o1)c1ccc(NC(=O)c2ccoc2C)cc1,/,/,i,/,-9.5*,/
Cc1cccn2c(=O)c(C(=O)NC3CC(C)CC(C)(C)C3)c(O)nc12 (centres undefined),i,/,i,i,-7.2*,i
Cc1cc([N+](=O)[O-])ccc1-c1ccc(C2Nc3ccccc3C(=O)N2O)o1 (centres undefined),i,8.4*,i,i,i,i
CCOc1ccc(-c2nnc(NC(=O)Cc3cc(OC)c(OC)c(OC)c3)o2)cc1,i,/,i,i,i,i
CCCCNc1nc(N(C)c2ccccc2)nc(-n2ccnc2)n1,i,-0.028,i,i,i,i
Cc1ccc(NC(=O)CC(O)(C(F)(F)F)C(F)(F)F)cc1,48*,/,i,i,i,i
CC(C)(C)C1CCc2c(C(=O)NNC(=O)/C=C/C(=O)O)csc2C1 (centres undefined),i,-0.012,i,i,i,-6.4*
C=CCOc1ccccc1CNCCCN1CCOCC1,i,0.18,i,i,i,-7.3*
CCOc1ccc(-n2nc3c(=O)n(CCN4CCCCC4)nc(C)c3c2C)cc1,i,/,i,i,-8.5*,i
O=C(Nc1nnc(COc2ccc(F)cc2)s1)c1cccs1,i,1.1,i,i,i,i
CC1(c2ccccc2)CC(C)(C)N2C(=O)/C(=C3\SC(=S)NC3=O)c3cccc1c32 (centres undefined),i,20*,i,i,i,i
CCCCCc1cc(=O)oc2c(C(CCN3CCCC3)c3cc(OC)c(OC)c(OC)c3)c(OC)cc(OC)c12 (centres undefined),i,0.6,i,i,i,-5.3*
CC1(C)CC(=O)C(C(c2ccc(Br)cc2)C2C(=O)CC(C)(C)CC2=O)C(=O)C1,41*,/,i,i,i,i
N#C/C(=C\c1ccc(Cl)cc1)c1nc(-c2ccco2)cs1,i,0.048,i,i,i,-6.2*
NC(=O)C(=O)NN=C1C2CC3CC(C2)CC1C3,i,-0.17,i,i,i,i
SMILES,MrgX1 ag,Cl transport mod,RGS4 inh,MrgX1 PAM,RGS4 pot,MrgX1 antagonist
COc1ccc2c(COC(=O)c3cccc(S(=O)(=O)NCC(C)C)c3)cc(=O)oc2c1,i,/,i,i,-7.2*,i
COc1ccc(/C=C/c2nc(S(=O)(=O)c3ccccc3)c(N(C)C)o2)cc1,i,/,i,i,i,i
COc1ccc(CCN2CC(C(=O)Nc3ccc(S(C)(=O)=O)cc3)CC2=O)cc1OC (centres undefined),i,/,i,i,i,i
CCOC(=O)C1CCCN(C(=O)c2ccc(CS(=O)(=O)c3ccc(C)cc3)o2)C1 (centres undefined),i,-0.061,i,i,i,i
Nc1c(C(=O)Nc2ccc(F)cc2)sc2nc(-c3ccco3)ccc12,i,0.33,i,i,i,-4.9*
CC(C)[C@H](NC(=O)N1CC(=O)Nc2ccccc21)C(=O)N1CCC(C(=O)O)CC1,i,/,i,i,i,i
COc1ccc(Nc2nc(N)c([N+](=O)[O-])c(NCCO)n2)cc1,i,0.038,i,i,i,i
COc1ccc(C(=O)c2ccc(OC)c(OC)c2)cc1OC,i,/,i,i,i,i
CN(C)c1ccc(C(c2nnnn2C2CCCCC2)N2CCN(C(=O)c3ccco3)CC2)cc1 (centres undefined),/,1.2,/,/,/,/
COCCn1c(=S)[nH]c2ncccc2c1=O,i,1.9,i,i,i,i
Cc1cc(C(F)(F)F)nc(SCCN2CCCCC2)c1C#N,i,/,i,i,i,i
O=C1c2ccccc2NC(c2cccc([N+](=O)[O-])c2)N1CCc1ccccc1 (centres undefined),i,/,i,15*,i,i
COc1ccc(Br)cc1/C=N/n1nnnc1N,i,/,i,i,i,i
CC(=O)NC1C(=O)N(CCN2CCOCC2)c2ccc(C)cc21 (centres undefined),i,/,i,i,i,-6.1*
Cn1nc(C(=O)Nc2nc(-c3ccc(F)cc3)cs2)ccc1=O,i,-2,i,i,i,i
O=Cc1c(-c2ccccc2)cc2oc3ccccc3cc1-2,i,/,i,i,i,i
O=C(NCC(c1cccs1)N1CCOCC1)c1cc(S(=O)(=O)N2CCOCC2)ccc1F (centres undefined),i,/,i,i,i,i
Cc1ccc(NC(=O)C(C)OC(=O)c2ccc(Cl)nc2)cc1S(=O)(=O)N1CCOCC1 (centres undefined),i,/,i,i,i,i
CON(C)c1nc(C2CCCCC2)c2cc(C)ccc2n1,i,/,i,i,i,i
Cc1ccc(C)c(N2CN(Cc3ccco3)CNC2=S)c1,i,1.4,i,i,i,i
COc1ccc([N+](=O)[O-])cc1NC(=O)CSc1nc(C)c(C)c(C)n1,i,-1.4,i,i,i,-4.5*
Cc1ccc(NC(=S)NC(=O)c2sc3ccccc3c2Cl)c(C(=O)O)c1,/,60*,i,/,i,/
COc1ccc(N2C(=NC(=O)C3CC3)SC3CS(=O)(=O)CC32)cc1Cl (centres undefined),i,/,i,i,i,i
CC1CCN(c2cc(N)c(Cl)cc2[N+](=O)[O-])CC1,i,/,i,7.3*,i,i
Cc1ccc(S(=O)(=O)N(CC(=O)Nc2ccc(C)cc2C)C(=O)N2CCN(C)CC2)cc1,i,/,i,i,i,i

# Screening data deposited in PubChem BioAssay by several laboratories.
